According to ChEMBL document CHEMBL4828730, “Gemfibrozil derivatives as activators of soluble guanylyl cyclase - A structure-activity study” (Eur J Med Chem, 2021):
Activity calls are given as the source filed them. No cut-off for these calls is given here.

Assays:
[1] = molecular target: T1, Soluble guanylate cyclase alpha1/beta1 complex (Homo sapiens, UniProt Q02108+Q02153); experiment: (§1) Activation of full length human sGC alpha1/beta1 subunit containing heme in ferric state expressed in Sf9 insect cells using […] incubated for 15 mins by [32P]GTP assay
T1 sequence (Q02153 whole entry): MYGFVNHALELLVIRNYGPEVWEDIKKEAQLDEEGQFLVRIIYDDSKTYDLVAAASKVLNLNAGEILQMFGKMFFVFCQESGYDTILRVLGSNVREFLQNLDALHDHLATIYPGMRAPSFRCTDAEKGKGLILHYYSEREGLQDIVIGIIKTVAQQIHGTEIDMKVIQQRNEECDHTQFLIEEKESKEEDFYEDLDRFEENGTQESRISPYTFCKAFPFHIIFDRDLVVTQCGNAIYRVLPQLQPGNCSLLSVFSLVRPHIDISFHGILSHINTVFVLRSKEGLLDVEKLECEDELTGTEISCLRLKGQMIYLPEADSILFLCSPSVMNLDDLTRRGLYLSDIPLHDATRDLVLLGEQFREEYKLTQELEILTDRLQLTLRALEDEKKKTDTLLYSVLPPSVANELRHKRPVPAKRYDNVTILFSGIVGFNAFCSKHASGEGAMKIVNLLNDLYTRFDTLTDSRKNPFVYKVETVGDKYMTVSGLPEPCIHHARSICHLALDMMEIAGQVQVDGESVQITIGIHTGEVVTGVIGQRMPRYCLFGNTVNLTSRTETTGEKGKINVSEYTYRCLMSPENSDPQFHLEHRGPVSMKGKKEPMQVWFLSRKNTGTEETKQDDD
T1 sequence (Q02108 whole entry): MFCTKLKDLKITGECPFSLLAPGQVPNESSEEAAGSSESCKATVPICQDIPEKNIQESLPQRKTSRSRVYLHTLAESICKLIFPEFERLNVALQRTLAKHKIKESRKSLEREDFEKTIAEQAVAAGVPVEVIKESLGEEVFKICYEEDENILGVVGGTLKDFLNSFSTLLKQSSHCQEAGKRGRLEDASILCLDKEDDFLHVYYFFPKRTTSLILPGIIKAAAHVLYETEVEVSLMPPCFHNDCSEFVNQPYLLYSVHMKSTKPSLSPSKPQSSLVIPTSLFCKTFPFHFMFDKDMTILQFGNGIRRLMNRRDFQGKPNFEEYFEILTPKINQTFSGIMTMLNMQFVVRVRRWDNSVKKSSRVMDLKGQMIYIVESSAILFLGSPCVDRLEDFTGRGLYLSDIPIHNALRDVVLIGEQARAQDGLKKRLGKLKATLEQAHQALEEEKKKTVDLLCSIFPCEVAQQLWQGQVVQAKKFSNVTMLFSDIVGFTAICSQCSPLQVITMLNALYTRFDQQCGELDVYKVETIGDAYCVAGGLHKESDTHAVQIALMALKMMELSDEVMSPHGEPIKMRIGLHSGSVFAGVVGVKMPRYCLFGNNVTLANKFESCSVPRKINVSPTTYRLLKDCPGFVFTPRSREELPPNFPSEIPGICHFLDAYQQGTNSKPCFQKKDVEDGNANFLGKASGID
Outline: (§2)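 Reaction started at 37°C with 1 mM GTP/[α-32P]GTP for 15 min, then stopped by zinc carbonate precipitation. Single-dose test at 100 μM relative to vehicle; concentration-response gives EC50 as mean ± SD.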

[2] = molecular target: T2, Soluble guanylate cyclase alpha1/beta1 complex (Homo sapiens) (UniProt Q02153+Q02108); experiment: Activation of full length human sGC alpha1/beta1 subunit containing heme in ferric state expressed in Sf9 insect cells using […] incubated for 15 mins at 100 uM incubated for 10 mins by [32P]GTP assay relative to control; conditions: filed as activator; outline: as §2
Thoracic aorta = experiment: Vasodilation activity in C57Bl6 mouse thoracic aorta assessed as inhibition of phenylephrine-induced contractions; type: functional, tissue-based; conditions: for minimal effective concentration: read-out: MEC
Outline: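 Isolated mouse aortic rings on a wire myograph, equilibrated 80 min in carbogen-gassed Krebs-Henseleit pH 7.4. Rings were precontracted with 500 nM phenylephrine plus 100 nM 5-hydroxytryptamine to submaximal tension, then given cumulative compound doses while isometric tension was recorded. IC50 was derived by nonlinear regression.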

[3] = molecular target: T2, Soluble guanylate cyclase alpha1/beta1 complex (Homo sapiens); experiment: as §1; outline: as §2

EC50 [1] | fold change (FC) [2] | IC50 (Thoracic aorta) | Activity [3] | SMILES | minimal effective concentration (Thoracic aorta)
166 µM | 2.6 | 71 µM |  | Cc1ccc(C(C)C)c(OCCCC(C)(C)C(=O)O)c1 | 10 µM
 |  |  | inactive | CCCCCC(=O)N(CCCC(C)(C)C(=O)O)c1cc(C)ccc1C | 
 |  |  | inactive | Cc1ccc(C)c(OCCCC(=O)O)c1 | 
 |  |  | inactive | Cc1ccc(C)c(OCCCC(C)(C)C(=O)NCCNC(=O)C(C)(C)CCCOc2cc(C)ccc2C)c1 | 
 |  |  | inactive | CCC(CCCOc1cc(C)ccc1C)C(=O)O (stereo not given) | 
 |  |  | inactive | CCNC(=O)C(C)(C)CCCOc1cc(C)ccc1C | 
 |  |  | inactive | O=C(O)CCCCCSc1ccccc1 | 
 |  |  | inactive | Cc1ccc(C)c(OCCCC(C)(C)C(=O)NCCCCNC(=O)C(C)(C)CCCOc2cc(C)ccc2C)c1 | 
50 µM | 2.9 | 721 µM |  | Cc1ccc(C)c(NCCCC(C)(C)C(=O)O)c1 | 100 µM
 |  |  | inactive | Cc1ccc(C)c(OCCCC(C)(C)C(=O)NCCCCCCNC(=O)C(C)(C)CCCOc2cc(C)ccc2C)c1 | 
 |  |  | inactive | CCCC(=O)N(CCCC(C)(C)C(=O)O)c1cc(C)ccc1C | 
128 µM | 4.1 | 45 µM |  | CCCCCCC(CCCOc1cc(C)ccc1C)C(=O)O (stereo not given) | 10 µM
119 µM | 2.2 | 261 µM |  | Cc1ccc(C)c(N(CCCC(C)(C)C(=O)O)C(=O)CCCCC(=O)N(CCCC(C)(C)C(=O)O)c2cc(C)ccc2C)c1 | 10 µM
 |  |  | inactive | CNC(=O)C(C)(C)CCCOc1cc(C)ccc1C | 
389 µM | 2.1 | > 1000 µM |  | Cc1ccc(C)c(OCCCCCC(=O)O)c1 | 300 µM
 |  |  | inactive | CCCCCCNC(=O)C(C)(C)CCCOc1cc(C)ccc1C | 
624 µM | 4 | 310 µM |  | Cc1ccc(C)c(OCCCC(C)(C)C(=O)O)c1 [GEMFIBROZIL] | 30 µM
 |  |  | inactive | Cc1ccc(C)c(OCCCC(C)(C)C(N)=O)c1 | 
707 µM | 2.9 | 812 µM |  | Cc1ccc(C)c(OCCCCC(=O)O)c1 | 100 µM
 |  |  | inactive | O=C(O)CCCCCOc1ccccc1 | 
 |  |  | inactive | CCCCNC(=O)C(C)(C)CCCOc1cc(C)ccc1C | 
 |  |  | inactive | Cc1ccccc1OCCCC(C)(C)C(=O)O | 
 |  |  | inactive | Cc1ccc(C)c(OCC(=O)O)c1 | 
 |  |  | inactive | CC(=O)N(CCCC(C)(C)C(=O)O)c1cc(C)ccc1C | 
